Laboratory results from ChEMBL document CHEMBL2021862, “5-imino-1,2,4-thiadiazoles: first small molecules as substrate competitive inhibitors of glycogen synthase kinase 3” (J Med Chem, 2012).
Active and inactive are the calls of the source. The rule behind the calls is not given here.

Molecular target: Glycogen synthase kinase-3 beta (Homo sapiens, UniProt P49841)
Assay: Competitive inhibition of human recombinant GSK3beta at 12.5 to 100 uM after 30 mins by Michaelis-Menten equation in presence of 1 uM ATP
Summary of the method: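 Lineweaver–Burk kinetics on human recombinant GSK-3β. GS-2 substrate was varied from 12.5 to 100 μM against inhibitor at 0.5–2.5 μM, with ATP held at 1 μM. Luminescent kinase read-out. Each point is the mean of two experiments, each run in duplicate.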

Chain of Glycogen synthase kinase-3 beta (P49841 whole entry, looked up): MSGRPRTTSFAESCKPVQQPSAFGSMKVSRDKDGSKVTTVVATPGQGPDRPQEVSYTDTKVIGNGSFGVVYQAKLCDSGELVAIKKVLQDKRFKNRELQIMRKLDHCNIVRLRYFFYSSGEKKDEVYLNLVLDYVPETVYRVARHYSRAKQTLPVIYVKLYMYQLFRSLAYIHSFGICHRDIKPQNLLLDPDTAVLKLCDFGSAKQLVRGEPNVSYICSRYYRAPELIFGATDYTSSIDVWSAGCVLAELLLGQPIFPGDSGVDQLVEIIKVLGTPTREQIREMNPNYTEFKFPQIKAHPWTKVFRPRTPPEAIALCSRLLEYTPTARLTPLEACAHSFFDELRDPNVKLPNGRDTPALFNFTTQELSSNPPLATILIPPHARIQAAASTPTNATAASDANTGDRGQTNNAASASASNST

inhibition: Active
Substance: H-YRRAAVPPSPSLSRHSSPHQAEDEEE-OH
